Data on 41 compounds can be found in ChEMBL document CHEMBL1806495, “Phenylpropenamide derivatives: anti-hepatitis B virus activity of the Z isomer, SAR and the search for novel analogs” (Bioorg Med Chem Lett, 2011).

SMILES strings stand for the structures. The source made the active and inactive calls. The calls are words filed in the database; no cut-off is given here.

The subject of data set [1] is Hepatitis B virus. Description: Antiviral activity against HBV infected in human HepAD38 cells assessed as inhibition of viral DNA synthesis after 3 days. It counts as functional. As to conditions: HePAD38, 72 h. The gist of the method:
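Anti-HBV readout in the Hep AD38 cellular assay: the value is reported as EC90, the compound concentration that inhibits viral DNA synthesis by 90%.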

Data set [2] in a line: Cytotoxicity against human HepAD38 cells. It counts as cell-based. Put shortly:
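Viability of Hep AD38 cells measured within the same cellular assay. The value is reported as CC90, the drug concentration that reduces cell viability by 90%.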

The test system of data set [3] is Hepatitis B virus. Description: Antiviral activity against HBV infected in human HepAD38 cells assessed as inhibition of viral DNA synthesis up to 100 uM after 3 days. It counts as functional, organism-based.

Regarding `O=C(N/C(C(=O)N1CCCC(F)(F)C1)=C(\Cl)c1ccccc1)c1ccccc1`, in the data set with Hepatitis B virus [1], the concentration for an effect of 90% (EC90) is over 10 µM. Also, the CC90 in data set [2] was over 10 µM. On to `O=C(N/C(C(=O)N1CCCCC1)=C(\Br)c1ccccc1)c1ccc(Cl)cc1`, for which the EC90 in the data set with Hepatitis B virus [1] was found to be 0.91 µM. Also, the CC90 in data set [2] is over 10 µM.

Consider `COc1ccccc1/C(Cl)=C(/NC(=O)c1ccccc1)C(=O)N1CCCCC1`, for which, in the data set on Hepatitis B virus [1], the concentration for an effect of 90% (EC90) turned out to be 1.71 µM. In data set [2], this compound had a CC90 of over 10 µM. With `O=C(C1C(c2ccccc2)CCN1C(=O)c1ccc(Br)cc1)N1CCCCC1` (stereo unspecified), the EC90 with Hepatitis B virus [1] was over 10 µM. In data set [2], this compound returned a CC90 of over 10 µM. With `O=C(N/C(C(=O)N1CCCCC1)=C(\Cl)c1ccccc1)c1ccc(Br)cc1`, the EC90 in the data set on Hepatitis B virus [1] is 6.04 µM. For the same compound, the CC90 in data set [2] is over 10 µM. For `O=C(N/C(C(=O)N1CCOCC1)=C(\Cl)c1ccccc1)c1ccccc1`, the EC90 in the data set with Hepatitis B virus [1] is over 10 µM. Also, in data set [2], the CC90 is over 10 µM.

On to `COc1ccccc1/C(Cl)=C(/NC(=O)c1ccc([N+](=O)[O-])cc1)C(=O)N1CCCC1`, for which the EC90 in the data set on Hepatitis B virus [1] came out at 1.69 µM. Moreover, the CC90 in data set [2] is over 10 µM. With `O=C(N/C(C(=O)N1CCCCC1)=C(\Cl)c1ccccc1)c1ccc([N+](=O)[O-])cc1Br`, the EC90 in the data set on Hepatitis B virus [1] turned out to be 4.06 µM. The compound also came in with a CC90 in data set [2] of over 10 µM. For `COc1ccccc1/C(Cl)=C(/NC(=O)c1ccc([N+](=O)[O-])cc1)C(=O)N1CCCCC1`, in that order: 0.56 µM and over 10 µM. As to `O=C(N/C(C(=O)N1CCCCC1)=C(\Cl)c1ccccc1)c1ccc([N+](=O)[O-])cc1[N+](=O)[O-]`, the 90% effect concentration (EC90) in the data set with Hepatitis B virus [1] was over 10 µM. Also, the CC90 in data set [2] is over 10 µM. Take `Cc1ccccc1/C(Cl)=C(/NC(=O)c1ccccc1)C(=O)N1CCCCC1`: the EC90 in the data set on Hepatitis B virus [1] was 1.8 µM. For the same compound, the CC90 in data set [2] was over 10 µM.

As for `O=C(N/C(C(=O)N1CCCCC1)=C(\Br)c1cccc2c1OCO2)c1ccc([N+](=O)[O-])cc1`, the EC90 in the data set with Hepatitis B virus [1] came out at 1.25 µM. Besides, the CC90 in data set [2] was over 10 µM. For `Cc1ccc(/C(Cl)=C(/NC(=O)c2ccccc2)C(=O)N2CCCCC2)cc1` the same measures were over 10 µM and over 10 µM. For `O=C(N/C(C(=O)N1CCCCC1)=C(/Cl)c1ccccc1)c1ccccc1`, the inhibition result in the data set on Hepatitis B virus [3] is “inactive”.

For the compound `O=C(N/C(C(=O)N1CCCCC1)=C(\Cl)c1ccc(Cl)cc1)c1ccccc1`, the EC90 with Hepatitis B virus [1] was over 10 µM. Further, in data set [2], the CC90 is over 10 µM. In the case of `O=C(N/C(C(=O)N1CCCCC1)=C(\Cl)c1ccccc1)c1ccc(Cl)cc1`, the EC90 with Hepatitis B virus [1] worked out at 1.25 µM. The same compound yielded a CC90 in data set [2] of over 10 µM. With `O=C(C1=C(c2ccccc2)CCN1C(=O)c1ccccc1)N1CCCCC1`, the EC90 in the data set on Hepatitis B virus [1] was over 10 µM. Moreover, the CC90 in data set [2] was over 10 µM. `O=C(N/C(C(=O)N1CCCCC1)=C(\Br)c1ccccc1)c1ccccc1`: the EC90 with Hepatitis B virus [1] was 5.9 µM. This compound also showed a CC90 in data set [2] of over 10 µM. Turning to `O=C(N/C(C(=O)N1CCCCC1)=C(\Cl)c1ccccc1)c1ccc([N+](=O)[O-])cc1`, the EC90 in the data set with Hepatitis B virus [1] was determined as 1.67 µM. This compound yielded a CC90 in data set [2] of over 10 µM. Take `O=C(N/C(C(=O)N1CCCCC1)=C(\Cl)c1cccc2c1OCO2)c1ccccc1`: in the data set with Hepatitis B virus [1], the EC90 turned out to be 9.9 µM. For the same compound, the CC90 in data set [2] is over 10 µM.

For the compound `O=C(C1=C(c2ccccc2)CCN1C(=O)c1ccc(Br)cc1)N1CCCCC1`, in the data set with Hepatitis B virus [1], the EC90 is over 10 µM. Besides, the CC90 in data set [2] was over 10 µM. Turning to `O=C(N/C(C(=O)N1CCCCC1)=C(\Cl)c1ccccc1)c1ccccc1`, the EC90 in the data set with Hepatitis B virus [1] was 5.51 µM. The CC90 in data set [2] is over 10 µM. `CS(=O)(=O)c1ccc(C(=O)N/C(C(=O)N2CCCCC2)=C(\Cl)c2ccccc2)cc1`: the EC90 in the data set on Hepatitis B virus [1] was over 10 µM. In addition, the CC90 in data set [2] is over 10 µM. As for `O=C(N/C(C(=O)N1CCCCC1)=C(\Cl)c1ccccc1)c1ccc(F)cc1`, the EC90 with Hepatitis B virus [1] amounted to 2.17 µM. Further, the CC90 in data set [2] is over 10 µM.

Regarding `O=C(N/C(C(=O)N1CCCCC1)=C(\Cl)c1ccccc1F)c1ccccc1`, the EC90 in the data set on Hepatitis B virus [1] worked out at 1.81 µM. In data set [2], this compound yielded a CC90 of over 10 µM. For `COc1ccccc1/C(Br)=C(/NC(=O)c1ccc([N+](=O)[O-])cc1)C(=O)N1CCCC1`, in that order: 0.39 µM and over 10 µM.

In the case of `O=C(N/C(C(=O)N1CCCCC1)=C(\Cl)c1ccccc1)c1ccc([N+](=O)[O-])cc1C(F)(F)F`, in the data set on Hepatitis B virus [1], the EC90 is over 10 µM. The compound further displayed a CC90 in data set [2] of over 10 µM. On to `O=C(c1c(-c2ccccc2)ccn1C(=O)c1ccc(Br)cc1)N1CCCCC1`, for which, in the data set with Hepatitis B virus [1], the EC90 was over 10 µM. Also, the CC90 in data set [2] was over 10 µM.

Consider `COc1ccccc1/C(Br)=C(/NC(=O)c1ccccc1)C(=O)N1CCOCC1`, for which the EC90 in the data set with Hepatitis B virus [1] is 2.78 µM. In data set [2], this compound had a CC90 of over 10 µM.

As to `CC1CCCN(C(=O)/C(NC(=O)c2ccccc2)=C(/Cl)c2ccccc2)C1` (stereo unspecified), in the data set with Hepatitis B virus [1], the EC90 was found to be 6.43 µM. The compound further came in with a CC90 in data set [2] of over 10 µM.

In the case of `COc1ccccc1C1=C(C(=O)N2CCCCC2)N(C(=O)c2ccccc2)CC1`, the EC90 with Hepatitis B virus [1] was over 10 µM. In addition, the CC90 in data set [2] is over 10 µM. Consider `C/C(=C(/NC(=O)c1ccc(Br)cc1)C(=O)N1CCCCC1)c1ccccc1`, for which the EC90 in the data set with Hepatitis B virus [1] was determined as 3.92 µM. The CC90 in data set [2] was over 10 µM. With `O=C(N/C(C(=O)N1CCCCC1)=C(\Cl)c1cccc2c1OCO2)c1ccc([N+](=O)[O-])cc1`, the EC90 with Hepatitis B virus [1] was 4.66 µM. In data set [2], the CC90 is over 10 µM. Consider `COc1cc([N+](=O)[O-])ccc1C(=O)N/C(C(=O)N1CCCCC1)=C(\Cl)c1ccccc1`, for which the EC90 in the data set with Hepatitis B virus [1] was over 10 µM. Also, the CC90 in data set [2] is over 10 µM. For `C/C(=C(/NC(=O)c1ccc(Cl)cc1)C(=O)N1CCCCC1)c1ccccc1`, the EC90 in the data set on Hepatitis B virus [1] was found to be 1.92 µM. The compound further registered a CC90 in data set [2] of over 10 µM. As for `O=C(c1c(-c2ccccc2)ccn1C(=O)c1ccccc1)N1CCCCC1`, the EC90 in the data set with Hepatitis B virus [1] was over 10 µM. The same compound displayed a CC90 in data set [2] of over 10 µM. `CN1CCN(C(=O)/C(NC(=O)c2ccccc2)=C(/Cl)c2ccccc2)CC1`: the EC90 in the data set with Hepatitis B virus [1] was over 10 µM. This compound gave a CC90 in data set [2] of over 10 µM. As for `Cc1ccc(C(=O)N/C(C(=O)N2CCCCC2)=C(\Cl)c2ccccc2)cc1`, in the data set with Hepatitis B virus [1], the EC90 turned out to be 2.9 µM. The compound further returned a CC90 in data set [2] of over 10 µM. For `O=C(C1C(c2ccccc2)CCN1C(=O)c1ccccc1)N1CCCCC1` (stereo unspecified), the EC90 in the data set with Hepatitis B virus [1] was over 10 µM. Also, the CC90 in data set [2] is over 10 µM. In the case of `COc1ccccc1/C(Cl)=C(/NC(=O)c1ccccc1)C(=O)N1CCOCC1`, the EC90 with Hepatitis B virus [1] was determined as 4.72 µM. Further, in data set [2], the CC90 is over 10 µM. With `COc1ccc(C(=O)N/C(C(=O)N2CCCCC2)=C(\Cl)c2ccccc2)cc1`, in the data set with Hepatitis B virus [1], the EC90 was over 10 µM. The CC90 in data set [2] is over 10 µM.

By EC90 is commonly meant the point of the concentration-response curve where the effect stands at 90%.
